ChEMBL document CHEMBL1122658, “Amnesia-reversal activity of a series of N-[(disubstituted-amino)alkyl] -2-oxo-1-pyrrolidineacetamides, including pramiracetam” (1984)
“And” between values parts separate entries of the source, which are not always exact repeats. Equal entries are not always repeated.

Columns and labels:
Mus musculus [1] = assay: Ability to reverse electroconvulsive shock induced amnesia in mice, after administering intraperitoneally at a dose of 2.5 mg/kg; assay type: functional; settings: route intraperitoneal
Outline: (§1)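 Male CF-1 mice (20-25 g), five groups of 20, trained in one trial on step-through inhibitory avoidance (darkened chamber). ECS given 2 h after training. Test drug or vehicle placebo injected ip 2 h after ECS, 1 h before retention test. Entry into box within 60 s scored as amnesia. % reversal = (drug − base-line ECS+placebo)/(ceiling no-ECS+placebo − base-line) ×100.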

Mus musculus [2] = assay: Compound was evaluated for the ability to reverse electroconvulsive shock (ECS) induced amnesia in mice, after administering intraperitoneally, at a dose of 80.0 mg/kg; 18 of 20 mice died at this dose; assay type: functional; settings: route intraperitoneal; outline: as §1
Mus musculus [3] = assay: Ability to reverse electroconvulsive shock (ECS) induced amnesia in mice, after administering intraperitoneally, at a dose of 5 mg/kg; assay type: functional; settings: route intraperitoneal; outline: as §1
Mus musculus [4] = assay: Ability to reverse electroconvulsive shock induced amnesia in mice, after administering intraperitoneally at a dose of 20.0 mg/kg; assay type: functional; settings: route intraperitoneal; outline: as §1
Mus musculus [5] = assay: Ability to reverse electroconvulsive shock induced amnesia in mice, after administering intraperitoneally at a dose of 1.25 mg/kg; assay type: functional; settings: route intraperitoneal; outline: as §1
Mus musculus [6] = assay: Ability to reverse electroconvulsive shock (ECS) induced amnesia in mice, after administering intraperitoneally, at a dose of 10.0 mg/kg; assay type: functional; settings: route intraperitoneal; outline: as §1
Mus musculus [7] = assay: Ability to reverse electroconvulsive shock induced amnesia in mice, after administering intraperitoneally at a dose of 5 mg/kg; assay type: functional; settings: route intraperitoneal; outline: as §1
Mus musculus [8] = assay: Compound was evaluated for the ability to reverse electroconvulsive shock (ECS) induced amnesia in mice, after administering intraperitoneally, at a dose of 320.0 mg/kg; 18 of 20 mice died at this dose before completion of the test; assay type: functional, organism-based; set-up: dose 320 mg/kg; outline: as §1
Mus musculus [9] = assay: Ability to reverse electroconvulsive shock induced amnesia in mice, after administering intraperitoneally at a dose of 20 mg/kg; assay type: functional; settings: route intraperitoneal; outline: as §1
Mus musculus [10] = assay: Ability to reverse electroconvulsive shock (ECS) induced amnesia in mice, after administering intraperitoneally, at a dose of 80 mg/kg; assay type: functional; settings: route intraperitoneal; outline: as §1
Mus musculus [11] = assay: Ability to reverse electroconvulsive shock (ECS) induced amnesia in mice, after administering intraperitoneally, at a dose of 160 mg/kg; assay type: functional; settings: route intraperitoneal; outline: as §1
Mus musculus [12] = assay: Compound was evaluated for the ability to reverse electroconvulsive shock (ECS) induced amnesia in mice, after administering intraperitoneally, at a dose of 40.0 mg/kg; assay type: functional; settings: route intraperitoneal; outline: as §1
Mus musculus [13] = assay: Compound was evaluated for the ability to reverse electroconvulsive shock (ECS) induced amnesia in mice, after administering intraperitoneally, at a dose of 10 mg/kg; assay type: functional; settings: route intraperitoneal; outline: as §1
Mus musculus [14] = assay: Compound was evaluated for the ability to reverse electroconvulsive shock (ECS) induced amnesia in mice, after administering intraperitoneally, at a dose of 5 mg/kg; assay type: functional; settings: route intraperitoneal; outline: as §1
Mus musculus [15] = assay: Ability to reverse electroconvulsive shock (ECS) induced amnesia in mice, after administering intraperitoneally, at a dose of 0.63 mg/kg; assay type: functional; settings: route intraperitoneal; outline: as §1
Mus musculus [16] = assay: Compound was evaluated for the ability to reverse electroconvulsive shock (ECS) induced amnesia in mice, after administering intraperitoneally, at a dose of […] mg/kg; assay type: functional; outline: as §1
Mus musculus [17] = assay: Ability to reverse electroconvulsive shock (ECS) induced amnesia in mice, after administering intraperitoneally, at a dose of 80.0 mg/kg; assay type: functional; settings: route intraperitoneal; outline: as §1
Mus musculus [18] = assay: Compound was evaluated for the ability to reverse electroconvulsive shock (ECS) induced amnesia in mice, after administering intraperitoneally, at a dose of 320 mg/kg; assay type: functional; settings: route intraperitoneal; outline: as §1
Mus musculus [19] = assay: Compound was evaluated for the ability to reverse electroconvulsive shock (ECS) induced amnesia in mice, after administering intraperitoneally, at a dose of 40 mg/kg; assay type: functional; settings: route intraperitoneal; outline: as §1
Mus musculus [20] = assay: Ability to reverse electroconvulsive shock (ECS) induced amnesia in mice, after administering intraperitoneally, at a dose of 0.31 mg/kg; assay type: functional; settings: route intraperitoneal; outline: as §1

SMILES: CCC1CCC(=O)N1CC(=O)NCCCN1C(C)CCCC1C (configuration not stated)
- Amnesia reversal (Mus musculus [1]): 50%
- Amnesia reversal (Mus musculus [2]): 42%
- Amnesia reversal (Mus musculus [3]): 50%
- Amnesia reversal (Mus musculus [4]): 42%
- Amnesia reversal (Mus musculus [5]): 20%

SMILES: COC(=O)C(c1ccccc1)C1CCCCN1 (configuration not stated) [METHYLPHENIDATE]
- Amnesia reversal (Mus musculus [1]): 10%
- Amnesia reversal (Mus musculus [4]): 15%
- Amnesia reversal (Mus musculus [6]): 10%
- Amnesia reversal (Mus musculus [5]): 15%
- Amnesia reversal (Mus musculus [7]): 15%

SMILES: CC1CCCC(C)N1CCCCNC(=O)CN1CCCC1=O (configuration not stated)
- Amnesia reversal (Mus musculus [8]): 18 of 20 mice died at this dose before completion of the test
- Amnesia reversal (Mus musculus [9]): 60%
- Amnesia reversal (Mus musculus [10]): 100%
- Amnesia reversal (Mus musculus [7]): 50%
- Amnesia reversal (Mus musculus [11]): 60%

SMILES: NC1=NC(=O)C(c2ccccc2)O1 (configuration not stated) [PEMOLINE]
- Amnesia reversal (Mus musculus [12]): 56%
- Amnesia reversal (Mus musculus [1]): 20%
- Amnesia reversal (Mus musculus [9]): 44%
- Amnesia reversal (Mus musculus [3]): 20%
- Amnesia reversal (Mus musculus [13]): 56%

SMILES: NC(=O)CN1CCCC1=O [PIRACETAM]
- Amnesia reversal (Mus musculus [9]): 20%
- Amnesia reversal (Mus musculus [14]): 15%
- Amnesia reversal (Mus musculus [10]; 80 mg/kg): 15% and 10%
- Amnesia reversal (Mus musculus [3]): 10%

SMILES: CC1CCCCN1CCCNC(=O)CN1CCCC1=O (configuration not stated)
- Amnesia reversal (Mus musculus [15]): 0%
- Amnesia reversal (Mus musculus [16]): 10%
- Amnesia reversal (Mus musculus [17]): 17%
- Amnesia reversal (Mus musculus [4]): 33%
- Amnesia reversal (Mus musculus [5]): 0%
- Amnesia reversal (Mus musculus [7]): 33%

SMILES: O=C(CN1CCCC1=O)NCCCN1CCOCC1
- Amnesia reversal (Mus musculus [17]): 58%
- Amnesia reversal (Mus musculus [4]): 17%
- Amnesia reversal (Mus musculus [7]): 0%
- Amnesia reversal (Mus musculus [18]): 15%
- Amnesia reversal (Mus musculus [11]): 54%

SMILES: CC(C)CN(CCNC(=O)CN1CCCC1=O)CC(C)C
- Amnesia reversal (Mus musculus [1]): 33%
- Amnesia reversal (Mus musculus [17]): 15%
- Amnesia reversal (Mus musculus [4]): 25%
- Amnesia reversal (Mus musculus [6]): 25%
- Amnesia reversal (Mus musculus [5]): 25%
- Amnesia reversal (Mus musculus [7]): 54%

SMILES: CCC1CCC(=O)N1CC(=O)NCCN(C(C)C)C(C)C (configuration not stated)
- Amnesia reversal (Mus musculus [15]): 20%
- Amnesia reversal (Mus musculus [1]): 58%
- Amnesia reversal (Mus musculus [4]): 17%
- Amnesia reversal (Mus musculus [6]): 60%
- Amnesia reversal (Mus musculus [5]): 20%
- Amnesia reversal (Mus musculus [7]): 58%

SMILES: C1CCc2nnnn2CC1 [PENTYLENETETRAZOL]
- Amnesia reversal (Mus musculus [1]): 15%
- Amnesia reversal (Mus musculus [9]): 15%
- Amnesia reversal (Mus musculus [7]): 20%
- Amnesia reversal (Mus musculus [13]): 10%
- Amnesia reversal (Mus musculus [19]): 15%

SMILES: CC1CCCC(C)N1CCCNC(=O)CN1CCC(c2ccccc2)C1=O (configuration not stated)
- Amnesia reversal (Mus musculus [9]): 67%
- Amnesia reversal (Mus musculus [14]): 50%
- Amnesia reversal (Mus musculus [10]): 0%

SMILES: Cn1c(=O)c2c(ncn2C)n(C)c1=O [CAFFEINE]
- Amnesia reversal (Mus musculus [15]): 5%
- Amnesia reversal (Mus musculus [1]): 10%
- Amnesia reversal (Mus musculus [3]): 0%
- Amnesia reversal (Mus musculus [20]): 10%
- Amnesia reversal (Mus musculus [5]): 0%

SMILES: CC(C)(CNC(=O)CN1CCCC1=O)N1CCCCC1
- Amnesia reversal (Mus musculus [17]): 55%
- Amnesia reversal (Mus musculus [4]): 27%
- Amnesia reversal (Mus musculus [7]): 18%
- Amnesia reversal (Mus musculus [18]): 27%
- Amnesia reversal (Mus musculus [19]): 73%
- Amnesia reversal (Mus musculus [11]): 45%

SMILES: N[C@@H]1C[C@H]1c1ccccc1.N[C@H]1C[C@@H]1c1ccccc1 [TRANYLCYPROMINE]
- Amnesia reversal (Mus musculus [1]): 5%
- Amnesia reversal (Mus musculus [6]): 10%
- Amnesia reversal (Mus musculus [5]): 10%
- Amnesia reversal (Mus musculus [7]): 15%

SMILES: [Cl-].[Li+] [CHLOROLITHIUM]
- Amnesia reversal (Mus musculus [15]): 15%
- Amnesia reversal (Mus musculus [1]): 15%
- Amnesia reversal (Mus musculus [10]): 20%
- Amnesia reversal (Mus musculus [4]): 25%
- Amnesia reversal (Mus musculus [6]): 30%
- Amnesia reversal (Mus musculus [5]): 10%
- Amnesia reversal (Mus musculus [7]): 15%
- Amnesia reversal (Mus musculus [19]): 30%

SMILES: CCC1(C)CC(=O)NC1=O (configuration not stated) [ETHOSUXIMIDE]
- Amnesia reversal (Mus musculus [9]): 12%
- Amnesia reversal (Mus musculus [10]): 10%
- Amnesia reversal (Mus musculus [13]): 15%
- Amnesia reversal (Mus musculus [19]): 10%
- Amnesia reversal (Mus musculus [11]): 10%

SMILES: CN(C)CCCN1c2ccccc2CCc2ccccc21 [IMIPRAMINE]
- Amnesia reversal (Mus musculus [12]): 15%
- Amnesia reversal (Mus musculus [9]): 5%
- Amnesia reversal (Mus musculus [7]): 10%
- Amnesia reversal (Mus musculus [13]): 10%
